Test results taken from ChEMBL document CHEMBL3822384, “2-(3-Methoxyphenyl)quinazoline Derivatives: A New Class of Direct Constitutive Androstane Receptor (CAR) Agonists” (J Med Chem, 2016).
Activity calls are given as the source filed them. No cut-off for these calls is given here.

Assays:
Cytochrome P450 2C9 = Cytochrome P450 2C9 (Homo sapiens, UniProt P11712); experiment: Inhibition of recombinant human CYP2C9 by P450-Glo luminescence assay; format: ADME
[1] = target: T1, Nuclear receptor subfamily 1 group I member 3 (Homo sapiens, UniProt Q14994); experiment: Agonist activity at CAR expressed in human HepG2 cells after 24 hrs by CYP3A4-luciferase reporter gene assay; format: cell-based; details: hepg2, 24 h
T1 sequence (Q14994 whole entry): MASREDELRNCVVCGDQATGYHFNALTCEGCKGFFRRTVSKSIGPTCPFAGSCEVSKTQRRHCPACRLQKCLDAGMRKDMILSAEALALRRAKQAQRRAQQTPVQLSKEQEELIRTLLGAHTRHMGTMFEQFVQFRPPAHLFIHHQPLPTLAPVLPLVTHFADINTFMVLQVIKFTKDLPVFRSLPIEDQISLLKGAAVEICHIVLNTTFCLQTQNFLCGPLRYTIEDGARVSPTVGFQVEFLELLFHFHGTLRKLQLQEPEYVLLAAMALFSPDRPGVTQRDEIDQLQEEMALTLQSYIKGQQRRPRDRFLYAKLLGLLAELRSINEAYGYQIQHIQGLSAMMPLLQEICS
Procedure, shortened: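 HepG2 cells co-transfected with CYP3A4-luc, wild-type CAR vector and pRL-TK; 24 h stabilization, then compound or DMSO (0.1%, v/v) for 24 h, with parallel androstenol (5 µM) treatment to suppress basal activity. Dual firefly/Renilla luciferase read; fold induction over vehicle (set to 1), means of three independent experiments.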

Cytochrome P450 2B6 = target: T2, Cytochrome P450 2B6 (Homo sapiens, UniProt P20813); experiment: Inhibition of recombinant human CYP2B6 by P450-Glo luminescence assay; format: ADME
T2 sequence (P20813 whole entry): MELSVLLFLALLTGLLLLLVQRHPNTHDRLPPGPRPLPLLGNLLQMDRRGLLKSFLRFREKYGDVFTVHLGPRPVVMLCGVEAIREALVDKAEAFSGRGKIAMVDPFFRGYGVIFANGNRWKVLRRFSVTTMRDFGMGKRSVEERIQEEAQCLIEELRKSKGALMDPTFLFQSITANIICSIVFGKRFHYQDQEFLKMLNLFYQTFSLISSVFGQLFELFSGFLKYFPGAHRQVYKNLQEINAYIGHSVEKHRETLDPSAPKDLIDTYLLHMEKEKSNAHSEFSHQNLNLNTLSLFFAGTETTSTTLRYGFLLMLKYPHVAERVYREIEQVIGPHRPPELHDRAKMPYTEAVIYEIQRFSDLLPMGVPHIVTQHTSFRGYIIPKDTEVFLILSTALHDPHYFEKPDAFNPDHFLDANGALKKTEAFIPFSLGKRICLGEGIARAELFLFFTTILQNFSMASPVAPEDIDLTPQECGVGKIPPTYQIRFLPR

[2] = target: T3, Nuclear receptor subfamily 1 group I member 2 (Homo sapiens, UniProt O75469); experiment: Agonist activity at PXR in human primary hepatocytes assessed as upregulation of UGT1A1 mRNA expression at 10 uM after 24 hrs by qRT-PCR method; format: cell-based, Hepatocyte
T3 sequence (O75469 whole entry): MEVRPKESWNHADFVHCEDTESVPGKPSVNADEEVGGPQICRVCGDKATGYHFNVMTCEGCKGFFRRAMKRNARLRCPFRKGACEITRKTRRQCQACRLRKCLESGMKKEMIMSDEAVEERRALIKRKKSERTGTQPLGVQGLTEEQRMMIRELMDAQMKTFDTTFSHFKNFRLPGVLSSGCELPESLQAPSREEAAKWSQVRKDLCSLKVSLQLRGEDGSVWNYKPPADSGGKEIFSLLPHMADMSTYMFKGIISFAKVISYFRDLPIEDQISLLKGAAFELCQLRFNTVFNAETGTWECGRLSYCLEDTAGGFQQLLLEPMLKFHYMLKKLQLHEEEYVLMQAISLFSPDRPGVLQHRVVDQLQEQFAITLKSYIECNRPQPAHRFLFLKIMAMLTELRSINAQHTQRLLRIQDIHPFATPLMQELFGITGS

PXR (NR1I2) = target: T4, PXR (NR1I2) (Homo sapiens, UniProt O75469); experiment: (§1) Agonist activity at PXR expressed in human HepG2 cells after 24 hrs by p3A4-luciferase reporter gene assay; details: human, HepG2 cells expressing PXR
T4 sequence (O75469 whole entry): T3 sequence (O75469 whole entry)

[3] = target: T3, Nuclear receptor subfamily 1 group I member 2; experiment: as §1
[4] = target: T1, Nuclear receptor subfamily 1 group I member 3; experiment: Agonist activity at CAR LBD (108 to 348 residues) expressed in human HepG2 cells assessed as receptor binding to PGC1alpha by lanthascreenTR-FRET coactivator assay
CAR3 (NR1I3) = CAR3 (NR1I3) (Homo sapiens, UniProt Q14994, WILDTYPEORMUTANTINASSAY1587668); experiment: (§2) Agonist activity at human CAR3 expressed in African green monkey COS-1 cells cotransfected with RXRalpha after 24 hrs by CYP2B6-luciferase reporter gene assay; format: cell-based; details: human, COS-1 cells expressing human CAR3 and RXRalpha; read-out: Imax
Procedure, shortened: (§3)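 COS-1 cells co-transfected with CYP2B6-luc, low-constitutive-activity CAR3 variant, RXRα (100 ng/well) and pRL-TK; after 24 h stabilization, compound or DMSO (0.1%, v/v) for 24 h. Firefly luciferase normalized to Renilla; fold change relative to vehicle (set to 1), means of three independent experiments.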

[5] = target: Nuclear receptor subfamily 1 group I member 3 (Homo sapiens, UniProt Q14994); experiment: as §2; format: cell-based; details: for EC50: cos-1; for Activity: human, cos-1, 24 h; procedure, shortened: as §3
HepG2 = experiment: Cytotoxicity against human HepG2 cells assessed as cell viability after 24 hrs by MTS assay; format: cell-based; details: hepg2, 24 h
[6] = target: T5, Glucocorticoid receptor (Homo sapiens) (UniProt P04150); experiment: Agonist activity at glucocorticoid receptor (unknown origin)
T5 sequence (whole entry): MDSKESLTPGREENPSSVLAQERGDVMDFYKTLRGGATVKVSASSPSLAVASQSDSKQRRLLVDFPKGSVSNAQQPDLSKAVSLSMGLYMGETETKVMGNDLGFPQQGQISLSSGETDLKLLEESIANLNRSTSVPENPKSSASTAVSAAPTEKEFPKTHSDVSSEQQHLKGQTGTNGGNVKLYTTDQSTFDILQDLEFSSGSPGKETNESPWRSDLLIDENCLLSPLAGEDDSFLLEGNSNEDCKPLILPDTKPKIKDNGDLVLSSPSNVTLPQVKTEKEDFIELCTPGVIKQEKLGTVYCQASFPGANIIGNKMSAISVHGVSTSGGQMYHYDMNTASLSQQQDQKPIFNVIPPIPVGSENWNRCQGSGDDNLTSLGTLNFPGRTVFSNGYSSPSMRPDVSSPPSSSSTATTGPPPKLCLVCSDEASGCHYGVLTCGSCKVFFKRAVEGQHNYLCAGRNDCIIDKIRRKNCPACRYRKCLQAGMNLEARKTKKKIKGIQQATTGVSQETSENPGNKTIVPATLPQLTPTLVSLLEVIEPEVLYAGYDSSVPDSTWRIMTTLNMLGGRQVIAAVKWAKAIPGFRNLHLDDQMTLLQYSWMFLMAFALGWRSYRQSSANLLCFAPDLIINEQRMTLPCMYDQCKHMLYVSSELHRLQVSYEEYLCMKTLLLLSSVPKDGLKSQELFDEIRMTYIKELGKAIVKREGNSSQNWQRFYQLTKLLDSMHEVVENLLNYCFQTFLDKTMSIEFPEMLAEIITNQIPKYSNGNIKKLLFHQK

Cytochrome P450 2C9, sequence (P11712 whole entry): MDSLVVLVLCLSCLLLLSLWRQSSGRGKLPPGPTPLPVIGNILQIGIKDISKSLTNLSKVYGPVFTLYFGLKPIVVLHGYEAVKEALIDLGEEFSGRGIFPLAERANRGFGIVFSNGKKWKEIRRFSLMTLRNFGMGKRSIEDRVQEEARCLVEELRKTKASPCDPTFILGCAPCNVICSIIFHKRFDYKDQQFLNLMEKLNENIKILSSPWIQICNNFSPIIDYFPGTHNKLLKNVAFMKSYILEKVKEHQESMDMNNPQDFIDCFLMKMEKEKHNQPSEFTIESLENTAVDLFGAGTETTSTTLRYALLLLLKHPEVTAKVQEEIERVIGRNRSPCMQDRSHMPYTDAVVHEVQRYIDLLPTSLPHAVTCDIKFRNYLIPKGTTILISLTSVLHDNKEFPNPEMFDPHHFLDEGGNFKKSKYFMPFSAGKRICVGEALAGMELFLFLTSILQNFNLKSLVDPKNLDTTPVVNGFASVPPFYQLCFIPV

## COc1cccc(-c2nc(SC)c3ccccc3n2)c1
Cytochrome P450 2C9
  IC50: 4.19 µM
[1]
  Activity: Dose-dependent effect
Cytochrome P450 2B6
  IC50: 31.8 µM
[2]
  Activity: Active
PXR (NR1I2)
  Emax at 24 h: > 250%
[3]
  EC50: > 3.5 µM
[4]
  EC50: 5.12 µM
CAR3 (NR1I3)
  Emax at 24 h: 158%
[5]
  EC50: 4.04 µM
  Activity: Dose-dependent effect
HepG2
  Activity: Non-toxic
[6]
  Activity: inactive

## COc1cccc(-c2nc(OC)c3ccccc3n2)c1
Cytochrome P450 2C9
  IC50: 5.03 µM
[1]
  Activity: Dose-dependent effect
Cytochrome P450 2B6
  IC50: 36.2 µM
[2]
  Activity: Active
PXR (NR1I2)
  Emax at 24 h: > 250%
[3]
  EC50: > 3 µM
[4]
  EC50: 2.07 µM
CAR3 (NR1I3)
  Emax at 24 h: 462%
[5]
  EC50: 4.91 µM
  Activity: Dose-dependent effect
HepG2
  Activity: Non-toxic
[6]
  Activity: inactive

## COc1cccc(-c2nc3ccccc3c(=S)[nH]2)c1
Cytochrome P450 2C9
  IC50: 11 µM
[1]
  Activity: Dose-dependent effect
Cytochrome P450 2B6
  IC50: 35.7 µM
[2]
  Activity: Active
PXR (NR1I2)
  Emax at 24 h: 165%
[3]
  EC50: 0.86 µM
[4]
  EC50: 0.69 µM
CAR3 (NR1I3)
  Emax at 24 h: 333%
[5]
  EC50: 6.12 µM
  Activity: Dose-dependent effect
HepG2
  Activity: Non-toxic
[6]
  Activity: inactive
